RAM inhibit: inhibitors of the yeast RAM network. S. cerevisiae dse1pr::URA3 reporter, 5-FOA growth OD615, 2 d; analog-sensitive cbk1-as2 kinase mutant strain. inhibition, % at 50 µM. 190,000 compounds, 1.8% hits. AID 868;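 active = inhibition above a set limit, 3 SD over mean compound inhibition, cut at about 8.4% in these data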;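 note: 0% = DMSO-only wells with no growth and 100% = 10 µM 1-NA-PP1 full growth; inhibition rescues growth on 5-FOA so higher OD means more RAM inhibition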
Phagocyt inh: blocks phagocytosis by macrophages | inhibition, % at 5 µM | 110,000 compounds, 0.07% hits | J774A.1 macrophage IgG-bead phagocytosis, imaging | AID 1029;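 active = inhibition above the mean of the plate negative controls plus 5 SD, cut at about 13% in these data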;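 note: phagocytic index as fraction of beads internalized from green versus red external bead signal; plate controls were DMSO negative control for no effect and cytochalasin-D positive control for full effect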
Yeast lifespan up: yeast lifespan extension; S. cerevisiae growth with nicotinamide, OD615; deaD strain in restrictive glucose medium; inhibition of the nicotinamide effect, % at 10 µM; 130,000 compounds, 0.68% hits;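 active = inhibition above a set limit, placed 3 SD over the median of all compounds, cut at about 26% in these data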;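 note: 0% = nicotinamide-treated wells and 100% = cells grown without nicotinamide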
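Test system: DeaD-strain S. cerevisiae / Buffer or medium: restrictive glucose medium / Also added: nicotinamide 1.5 mM / Doses: one concentration, 10 µM, DMSO 0.25% / Schedule: 48 h at 30 °C / Signal: OD615 measurement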
Yeast growth inh: yeast BB579 growth reduction in restrictive medium. inhibition, % at 10 µM. 140,000 compounds, 0.51% hits. AID 804. S. cerevisiae BB579 growth, OD615, 48 h;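 active = inhibition above a set limit, 3 SD over the mean compound inhibition, cut at about 44% in these data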
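System: Saccharomyces cerevisiae DeaD strain BB579, replicative lifespan model yeast. Buffer or medium: restrictive glucose-based CSMM-D medium. Doses: one dose, 10 µM compound with 0.25% DMSO. Timing: 4 h preincubation and 48 h exposure at 30 °C. Detection: turbidity as optical density at 615 nm. Benchmarks: amphotericin B 10 µg/mL, positive.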
The depositor's hits bear a star; x = no result shown; + = active, no number; [ ] = remark or other dose. An excerpt weighted towards active compounds, which were near 2.7% of everything screened.

SMILES	RAM inhibit	Phagocyt inh	Yeast lifespan up	Yeast growth inh
CCC(/C=C1\Sc2ccc(OC)cc2N1CCO)=C\c1sc2ccc(OC)cc2[n+]1CCO	2	+[fluoresces]	7	-32
Cc1ccc(Sc2cnn(-c3ccccc3)c(=O)c2Cl)cc1	2	-1	31*	-9
CCN(CC)CC(O)CN1C(=O)NC(C)(C)C1=O (configuration not stated)	-1	x	x	x
CCN(CC)S(=O)(=O)c1ccc(C)c(C)c1	1	-1	-2	4
COc1ccc(NC(C)=O)cc1NC(C)C(=O)Nc1cccc2ccccc12 (configuration not stated)	0	-1	-17	-37
CN(C)C(=O)c1sccc1Oc1ccc(F)cc1[N+](=O)[O-]	1	x	x	x
CN(C)Cc1c(O)ccc2c3c(c(=O)oc12)CCCCC3	-1	x	22	-24
CC1(C)CNC(=O)c2sc(NC(=O)c3ccccc3Cl)nc2C1	4	x	x	x
CC(=O)Nc1sc(C)c(C)c1C(=O)OCC(=O)Nc1cc(S(=O)(=O)N2CCCCC2)ccc1Cl	2	x	2	-35
Cc1ccc2sc(N(CCCN(C)C)C(=O)c3ccc(Br)s3)nc2c1C	1	x	x	x
O=C1c2ccccc2C(=O)c2c1cccc2N1CCOCC1	1	0	-20	57*
Cc1ccc(C(=O)Oc2ccc(Cl)c3cccnc23)cc1[N+](=O)[O-]	1	x	-28	68*
CCOC(=O)N1CCN(C(=O)Cn2nc(C)c3sc4ccccc4c3c2=O)CC1	-1	2	-6	45*
O=C(CSc1nnc(SCc2cccc3ccccc23)s1)c1ccc2c(c1)OCO2	8.8*	x	-7	-36
CN(C)c1ccc(/C=C(\C#N)C(=O)Nc2nc3c(s2)CCN(Cc2ccccc2)C3)cc1	1	0	-4	-94
NC1=NC(=O)/C(=C/c2cn(Cc3ccccc3)c3ccccc23)S1	5	-2	0	-17
Cc1cc(=O)[nH]c(-n2nc(C)cc2C)n1	-1	3	-26	81*
CC1(C(=O)NC(=S)NNC(=O)c2ccncc2)CCCCC1	-1	-9	10	-42
O=C(CCCC(=O)OCC(F)(F)C(F)F)Nc1ccccc1F	1	x	x	x
CC1CCCCN1c1ccc(N)cc1C(N)=O (configuration not stated)	0	x	x	x
O=C(CSc1nnc(-c2ccco2)n1Cc1ccco1)Nc1ccccc1	11*	-4	-8	-19
CCOc1ccc(/C=N/NC(=O)c2nnn(-c3nonc3N)c2-c2ccc(OCC)cc2)cc1	9.4*	-2	2	-24
Cc1cc(=O)[nH]c(-n2nc(C)c(Oc3ccccc3O)c2C)n1	0	-2	-3	-54
O=C(O)c1cc2c(s1)-c1ccccc1CC2	0	-8	-7	45*
Cc1nc(NCCc2ccccc2)c(C#N)c(C)c1[N+](=O)[O-]	1	-9	-7	-31
SMILES	RAM inhibit	Phagocyt inh	Yeast lifespan up	Yeast growth inh
O=C(N[C@@H](Cc1ccccc1)C(=O)OCc1ccccc1)c1nc[nH]c1C(=O)NCc1ccccc1	9.2*	x	x	x
Cc1ccc(O)c(C(=O)CC(=O)c2cccc(F)c2)c1	0	-1	-4	51*
COc1ccc(CCN(Cc2cc3ccc(C)cc3n3nnnc23)C(C)=O)cc1OC	0	x	x	x
O=c1cnn([C@@H]2O[C@H](CO)[C@@H](O)[C@H]2O)c(=O)[nH]1	0	x	12	44*
COc1ccc(Cc2nc(C(=O)Nc3ccc(Cl)cc3)cs2)cc1	8.8*	1	-14	-64
COC(=O)c1ccc2c(=O)n(-c3ccc(OC)cc3)c(=S)[nH]c2c1	4	x	x	x
CC1(C)CC(=O)C2=C(C1)OC1=C(C(=O)CC(C)(C)C1)C2c1ccc(O)cc1O	2	-1	42*	5
CC(=O)Nc1c(S(=O)(=O)c2ccccc2)c2nc3ccccc3nc2n1Cc1ccccc1	2	x	-7	-17
O=C(c1ccco1)c1coc2c1cc(O)c1ccccc12	5	x	x	x
C/C(=N\NC(=O)CN(c1ccc(Oc2ccccc2)cc1)S(C)(=O)=O)C(C)(C)C	2	x	x	x
O=C(CSc1nnc(-c2ccc(F)cc2)c2ccccc12)NCC1CCCO1 (configuration not stated)	1	x	x	x
CCc1ccc(OCCCC(=O)NCc2ccco2)cc1	1	x	x	x
Cn1cnnc1Sc1ccc(/C=C(\CCC(=O)O)c2nc3ccccc3s2)cc1[N+](=O)[O-]	4	x	x	x
O=S(=O)(c1ccc(Cl)s1)N1CCCc2cccc(O)c21	2	0	-8	-31
Cc1ccccc1Cc1c(C)nc2c(C(=O)NCc3ccco3)cnn2c1C	10*	-1	-10	-46
C#Cc1ccc([C@@H]2C=C(C(=O)OCC=C)O[C@H](OCc3ccc(CO)cc3)C2)cc1	10.3*	x	x	x
O=S(=O)(Nc1ccc(-c2csc(-c3ccccc3)n2)cc1)c1ccc(F)cc1	6	0	-23	69*
Cc1ccccc1C(=O)NC1CCN(C(=O)Nc2ccccc2Cl)CC1	-1	x	x	x
COCCN=c1scc(-c2cccs2)n1/N=C/c1ccc(O)c(O)c1O	9.6*	-1	-1	-35
CC(=O)c1cccc(NC(=O)Nc2ccc3c(c2)N(C)C(=O)CS3)c1	8.5*	0	-18	-54
CCN(CC)c1ccc(NC(=O)COc2ccc(C)cc2)cc1	x	1	x	x
CCCCC[C@H](O)/C=C/[C@H]1C=CC(=O)[C@@H]1C/C=C\CCCC(=O)O	5	x	-2	-25
COc1ccccc1Oc1nc2c(c(=O)n(Cc3ccccc3F)c(=O)n2C)n1C	10*	0	-10	-64
CC(C)C1OC(c2cccc(NC(=O)c3cccs3)c2)OCC1(C)C (configuration not stated)	9.3*	x	x	x
Brc1ccc(C2Nc3cccc4cccc(c34)N2)s1	8	-8	-9	-26
SMILES	RAM inhibit	Phagocyt inh	Yeast lifespan up	Yeast growth inh
O=C(Nc1ccccc1)C1=C[C@@H](c2ccc(C(F)(F)F)cc2)C[C@@H](OCc2ccc(CO)cc2)O1	9.7*	x	x	x
O=[N+]([O-])c1ccc2nc(SCc3ccccc3Cl)sc2c1	9.6*	x	-12	-28
Cn1c(=O)c2c(nc(SCc3nn[nH]n3)n2Cc2ccccc2F)n(C)c1=O	10*	x	-6	-21
Cc1c(N=C2SCC(=O)N2/N=C/c2ccccc2)c(=O)n(-c2ccccc2)n1C	0	-5	1	-12
CC1CCN(c2nncc3ccccc23)CC1	1	0	30*	-23
CCOc1cc(S(=O)(=O)NCc2ccccc2)ccc1Br	4	x	x	x
COc1ccc(C2NC(=O)c3sc4nc(C)c(C(C)=O)c(-c5ccc(Cl)cc5)c4c3N2)cc1 (configuration not stated)	10*	-5	-13	-71
CCc1nnc(NC(=O)c2cccc(S(=O)(=O)N(C)c3ccccc3)c2)s1	2	-1	71*	-91
Cc1nc2c(=O)n(C)c(=O)n(C)c2nc1Cl	1	-1	75*	5
Cc1ccc(F)c(NC(=O)/C(C#N)=C(\O)c2ccc(C(C)(C)C)cc2)c1	4	x	x	x
Cc1cc(C)nc(SCc2cc(=O)c(OC(=O)c3cc([N+](=O)[O-])ccc3Cl)co2)n1	3	x	19	-39
O=C(c1ccco1)N(Cc1cccc([N+](=O)[O-])c1)c1ccc(Br)cc1	9.3*	x	x	x
COc1ccc(-c2c(C(C)=O)c(C)nc3sc4c(=N)n(N)cnc4c23)cc1	1	3	8	-19
CN1C(=O)c2oc3ccc(Br)cc3c(=O)c2C1c1ccncc1 (configuration not stated)	x	0	x	x
